Each structure is given as a SMILES string. The whole screen tested about 360,000 compounds, of which about 5,400 (1.5%) were called active.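 The calls were made as follows: active = inhibition above a per-plate cutoff, the mean inhibition of test compounds on that plate plus 3 SD (cut at about 49% in these data); inactive = the rest.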 What follows is part of a selection rich in actives, with near analogues and random picks from the rest.

Trace amine-associated receptor 1 (Homo sapiens), sequence (Q96RJ0 whole entry, looked up): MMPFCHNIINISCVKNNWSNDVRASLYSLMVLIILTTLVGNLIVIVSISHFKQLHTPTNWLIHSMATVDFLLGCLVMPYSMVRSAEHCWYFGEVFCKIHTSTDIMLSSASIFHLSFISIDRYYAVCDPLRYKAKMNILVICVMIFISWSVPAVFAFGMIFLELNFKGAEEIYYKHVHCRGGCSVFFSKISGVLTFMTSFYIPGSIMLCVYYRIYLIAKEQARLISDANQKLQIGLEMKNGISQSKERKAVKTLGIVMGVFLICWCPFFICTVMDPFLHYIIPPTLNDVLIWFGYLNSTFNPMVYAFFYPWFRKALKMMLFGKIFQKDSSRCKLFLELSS

The target in this experiment is Trace amine-associated receptor 1 (Homo sapiens) (UniProt Q96RJ0). Kind of experiment: human TAAR1 antagonists, primary screen, Fluo-8 calcium fluorescence, CHO RD-HGA16 cells (AID 624466).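 Also: 0% = DMSO plus EC80 beta-PEA response and 100% = DMSO alone without agonist.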 As to conditions: CHO RD-HGA16 TAAR1, Fluo-8 calcium fluorescence, antagonist; at 3 µM; hits give high values. In a few lines:
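Test system: CHO RD-HGA16 cells bearing hTAAR1 | Reagent: β-PEA, EC80 | Compound dosing: 3 µM, single point | Schedule: Dye loading 75 min at 37 °C, then 30 min room temperature | Signal: Calcium fluorescence with Fluo-8 | Evaluation: Percent inhibition of PEA-evoked calcium signal, max/basal emission ratio | Control set: DMSO-only wells and EC80 β-PEA-stimulated wells | Repeats: Singlicate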
One may read the inhibition as the drop in the measured response relative to a control, in per cent. As for `O=C(C(=O)N1CCC(c2ccccc2)CC1)c1ccccc1`, the inhibition is -1.49% (inactive).
On to `CC(=O)Nc1ccc(NC(=O)COC(=O)C2CCC(C(C)(C)C)CC2)cc1` (stereo not given), for which the inhibition was 65.2% (active).
For `Cc1nc2ccc(NC(=O)N3CCC(c4ccccc4)C3)cc2nc1C` (stereo not given), the inhibition is -3.01% (inactive).
For the molecule `CCc1c(-c2ccccc2OC)ncn1CCc1ccccc1OC`, the inhibition was 14.3% (inactive).
Consider `CCCc1cc(C(=O)Nc2ccc(C(=O)OC)cc2)cs1`, for which the inhibition is 50.5% (active).
`COC(=O)[C@]12C[C@H](CC(=O)NCc3ccccc3)C(=O)N(CCC3=CCCCC3)C1=C[C@H](C(C)(C)C)O[C@@H]2C`: the inhibition is -44.8% (inactive).
For the molecule `C[C@H](NC(=O)c1nc[nH]c1C(=O)NCC(=O)OC(C)(C)C)c1ccccc1`, the inhibition is -2.15% (inactive).
On to `CNS(=O)(=O)c1cccc(C(=O)OCC(=O)N2c3ccccc3NC(=O)C2(C)C)c1`, for which the inhibition is 0.12% (inactive).
Then `CC(C)C[C@H]1CNC(=O)C(=O)N1C[C@H]1CCCN1C[C@H](Cc1ccc(O)cc1)N1C[C@H](CC(C)C)N(CC2CCCCCC2)C(=O)C1=O`, with 6.77% (inactive); and `CC(C)(C)NC(=O)CN(C(=O)c1csnn1)c1ccccc1-c1ccccc1`, with 5.99% (inactive).
In the case of `NC(N)=N/N=C/c1ccc(OCc2ccc(Cl)cc2Cl)cc1`, the inhibition was 73.3% (active).
On to `O=C(Nc1ccc(CSc2ccccc2)cc1)c1ccc(CN2CCOCC2)cc1`, for which the inhibition is 29.6% (inactive).
With `CC(C)Nc1ncnc2c1nnn2Cc1ccccc1`, the inhibition is -8.98% (inactive).
`CN1/C(=C\C(=O)c2oc3ccccc3c2N)C(C)(C)c2ccccc21`: the inhibition is 51.5% (active).
The figure for `COc1ccc(N(CC(=O)Nc2cc(OC)ccc2OC)S(=O)(=O)c2c(C)noc2C)cc1` is 4.12% (inactive); for `COc1ccc(-c2ccccc2C2Cc3nnccc3CN2C(=O)Nc2ccccc2)cc1` (stereo not given) it is -11.4% (inactive); for `O=S1(=O)CC(N2CCN(CCO)CC2)CN1Cc1cn(Cc2cccc(Cl)c2)nn1` (stereo not given) it is -8.99% (inactive).
The figure for `COc1cc(OC)c(-n2cc(-c3ccc(Cl)cc3)[nH]c2=O)cc1Cl` is 85.5% (active); for `Cc1ccccc1-n1nnc2c(=O)oc3ccccc3c21` it is -7.09% (inactive); for `O=C(NS(=O)(=O)c1cccs1)[C@H]1O[C@@H](n2ccc(=O)[nH]c2=O)[C@H](O)[C@@H]1O` it is -23.6% (inactive).
Regarding `O=C(N/N=C/c1ccc(Cl)c(Cl)c1)c1ccc2nc[nH]c2c1`, the inhibition was 63.3% (active).
Consider `O=C(NCc1ccc2c(c1)OCO2)c1c(-c2ccsc2)sc2ccccc12`, for which the inhibition was 77.1% (active).
For `C/C(=N/Nc1ccc(Cl)cc1)c1cnnc(-c2ccccc2)n1`, the inhibition is 8.2% (inactive).
Then `CCOC(=O)c1c(NC(=O)C2(C)Cc3ccccc3C(=O)O2)sc2c1CCCC2` (stereo not given), with -23.7% (inactive); and `CCOC(=O)c1cc(-c2ccc(Cl)s2)nc2c1c(C)nn2C`, with 1.4% (inactive); and `COc1ccc(-n2c(-c3ccc(Cl)cc3)n[nH]c2=S)c(OC)c1`, with -24.1% (inactive).
`Cc1nc(N2CCN(c3ccccn3)CC2)c2c(C)c(C(=O)Nc3ccc(F)c(Cl)c3)sc2n1`: the inhibition is -1.25% (inactive).
Take `O=C(NCc1cccc(Cl)c1)C1CCN(c2nnc(N3CCCC3=O)s2)CC1`: the inhibition is 1.44% (inactive).
As to `CC(C)[C@@H](C)/C=C/[C@@H](C)[C@H]1CC[C@@H]2[C@]1(C)CCC1[C@]23C=C[C@]2(C[C@@H](O)CC[C@]12C)N(c1ccc([N+](=O)[O-])cn1)O3` (stereo not given in full), the inhibition was -12% (inactive).
The figure for `CCC(c1nc2ccccc2[nH]1)n1c(=O)c(-c2cccs2)nc2ccccc21` (stereo not given) is -2.04% (inactive); for `CCOc1ccc(NC(=O)Nc2ccc(N(C)C(C)=O)cc2)cc1` it is 51.5% (active); for `Cc1ccc(CNC(=O)c2cccnc2Cl)cc1` it is 0.77% (inactive).
For `O=C(O)CC/C(=N\NC(=O)c1ccc(F)cc1)c1ccc(Br)cc1`, the inhibition was 3.38% (inactive).
For `CCCCNc1c(-c2cccc(Sc3ccc(OC)cc3)c2)nc2ccccn12`, the inhibition is 87.9% (active).
As for `Cc1cccc(N(C(=O)c2csnn2)C(C(=O)NCc2ccccc2)c2ccncc2)c1` (stereo not given), the inhibition is -12.4% (inactive).
Turning to `CCN(CC)C(=O)CCC(=O)Nc1ccc(C(=O)OC)cc1`, the inhibition is -5.5% (inactive).
For `CCC(c1nnnn1Cc1ccco1)N(CCc1ccccc1)Cc1cc2cccc(C)c2[nH]c1=O` (stereo not given), the inhibition is -1.4% (inactive).
For the molecule `Cc1ccccc1OCC(=O)Nc1ccc(N2CCN(C(=O)C(C)C)CC2)c(Cl)c1`, the inhibition is 51.1% (active).
On to `O=C(N[C@H](C(=O)N1CCC[C@H]1C(=O)NCCc1ccccc1Cl)c1ccccc1)c1ccccc1`, for which the inhibition was 56.7% (active).
Turning to `C=CCN1C(=O)C2(OCCCO2)c2cccc(Cl)c21`, the inhibition was 3.13% (inactive).
Take `COc1cc(/C=C/C(=O)Nc2ccc(OC)c(S(=O)(=O)N3CCOCC3)c2)ccc1OCC#N`: the inhibition was 14.8% (inactive).
In the case of `Cc1c(C(=O)Nc2ccccc2Cl)oc2ccc(S(=O)(=O)N3CCC4(CC3)OCCO4)cc12`, the inhibition was 46.8% (inactive).
Then `COc1ccc(NC(=O)c2cn(-c3ccccc3)nc2SC)cc1`, with -11.6% (inactive); and `O=C(COC(=O)CCCSc1nc2ccccc2[nH]1)Nc1ccc(Oc2ccccc2)cc1`, with 67.1% (active); and `Nc1nc2c(ncn2[C@@H]2O[C@H](C(=O)N[C@H](Cc3ccccc3)C(=O)NCC3CCCCC3)[C@@H](O)[C@H]2O)c(=O)[nH]1`, with -12.4% (inactive).
As to `O=C(Cn1cncn1)N/N=C/c1c2ccccc2cc2ccccc12`, the inhibition was -12.2% (inactive).
The figure for `Cc1ccc(S(=O)(=O)N[C@H](CO)C(C)C)cc1` is -9.25% (inactive); for `Cc1ccc(NC(=O)Nc2cc(-c3ccccc3)nn2C)cc1Cl` it is 8.7% (inactive).
In the case of `CC(=O)Nc1ccc(-c2csc(NC(=O)Nc3ccccc3)n2)cc1`, the inhibition was 63.2% (active).
Turning to `NC(c1ccccc1)c1csc(NC(=O)Nc2cccc(C(F)(F)F)c2)n1` (stereo not given), the inhibition is 35.6% (inactive).
The figure for `CCCC(CNC(=O)COC(=O)C1=NNC(=O)CC1)c1ccc(Cl)cc1Cl` (stereo not given) is -3.84% (inactive).
With `COCCCNC(=O)C1CC(=O)N(c2ccc(C)cc2)C1` (stereo not given), the inhibition is -3.91% (inactive).
Then `O=C(NCC1CCCO1)c1cc2c([nH]c3ccccc32)c(-c2ccc(F)cc2)n1` (stereo not given), with 74.8% (active); and `COc1ccc2cc(C(=O)NCC3CCCO3)[nH]c2c1` (stereo not given), with -16.3% (inactive); and `O=C(NCCCO)c1cc2c([nH]c3ccccc32)c(-c2ccc(F)cc2)n1`, with 23.9% (inactive).
Consider `CC(=O)Nc1cccc(-c2cc(NC=O)c3ncc(-c4ccc(F)c(Cl)c4)n3c2)c1`, for which the inhibition is 39% (inactive).
Turning to `Cc1c(C)n2c(SCC(=O)N3CCCC3)nnc2[nH]c1=O`, the inhibition was -9.03% (inactive).
The figure for `CN1CCCCC(NC(=O)C(C)(C)C)C1=O` (stereo not given) is -14% (inactive); for `Cc1ccc(/C=C/C(=O)Nc2ccc([N+](=O)[O-])c(NC(=O)/C=C/c3ccc(C)o3)c2)o1` it is 48.8% (active); for `Cc1ccc(/C=C/C(=O)Nc2cc(S(=O)(=O)N3CCCCCC3)ccc2OCC(F)(F)F)o1` it is -13.9% (inactive).
Then `COC(=O)/C=C\C(=O)Nc1cccc([N+](=O)[O-])c1`, with -1.13% (inactive).
Turning to `CC(C(=O)N=Nc1c(O)n(C)c2ccc(Br)cc12)n1cnc2ccccc2c1=O` (stereo not given), the inhibition is -6.29% (inactive).
In the case of `COCc1[nH]nc2c1C(c1ccccc1)N(c1ccccc1)C2=O` (stereo not given), the inhibition was -20.8% (inactive).
`O=[N+]([O-])c1ccc(N2CCNCC2)cc1NCc1cccnc1`: the inhibition was 13.4% (inactive).
Then `COC(=O)c1sccc1NC(=O)CCC1CCCC1`, with 15.8% (inactive); and `COC(=O)c1sccc1NC(=O)c1cc(OC)c(OC)c(OC)c1`, with 52.3% (active); and `COc1ccc(Cc2nnc(NC(=O)c3cc(OC)c(OC)c(OC)c3)s2)cc1OC`, with -43.4% (inactive).
The figure for `CCOC(=O)[C@]12CCC=C1N(Cc1ccco1)C(=O)[C@H](CC(=O)NCc1cccc(C(F)(F)F)c1)C2` is -12.7% (inactive).
For the molecule `COc1ccc(-c2nn(-c3ccccc3)cc2C(=O)Nc2nccs2)cc1OC`, the inhibition is 71.3% (active).
On to `O=C(Nc1ccc(S(=O)(=O)N2CCOCC2)cc1)C1CCN(S(=O)(=O)c2ccc(Cl)cc2)CC1`, for which the inhibition was 8.67% (inactive).
`CCOC(=O)[C@]12CCCC=C1N(Cc1ccc3c(c1)OCO3)C(=O)[C@H](CC(=O)NCc1cccs1)C2`: the inhibition was -12.1% (inactive).
For `COc1ccc(CCNC(=O)c2ccccc2OCc2ccccc2)cc1`, the inhibition is -1.77% (inactive).
The figure for `Cc1ccc(C)c(-n2nnnc2SCC(=O)c2c(N)n(C)c(=O)n(C)c2=O)c1` is -13.3% (inactive); for `Cc1ccc(C)c(S(=O)(=O)n2cnc3ccccc32)c1` it is -29.5% (inactive).
For the molecule `O=C(COC(=O)c1ccc(O)cc1O)NC(=O)c1ccccc1`, the inhibition was -0.49% (inactive).
Turning to `NC(=O)c1oc2ccccc2c1NC(=O)CS(=O)(=O)c1ccccc1`, the inhibition was -13.1% (inactive).
The figure for `Cc1cccc(NC(=S)NCCc2ccc(Cl)cc2)c1C` is -16.5% (inactive); for `N#Cc1ccc(OCCCN2CCC(C(O)(c3ccccc3)c3ccccc3)CC2)c(F)c1` it is 18.2% (inactive).
Take `COC(=O)C1=C(C)N(Cc2ccccc2C(F)(F)F)C(=NCc2ccc(C(F)(F)F)cc2)NC1c1ccc(F)cc1` (stereo not given): the inhibition is -31.9% (inactive).
For the molecule `Cc1cccc(C(=O)NCC(=O)OCC(=O)N(C)CC(=O)Nc2ccccc2Cl)c1`, the inhibition was -23.2% (inactive).
On to `CCOC(=O)[C@]12CCC=C1N(Cc1ccccc1)C(=O)[C@H](CC(=O)N1CCCC1)C2`, for which the inhibition was -13.9% (inactive).
Take `CCCCc1c(-c2ccc(Br)cc2)ncn1CCc1ccccc1OC`: the inhibition is 28.2% (inactive).
In the case of `CC(C)c1cccc(-c2csc(C(O)c3ccccc3)n2)c1` (stereo not given), the inhibition was 17.5% (inactive).
Consider `CC(C)C[C@@H]1Cc2[nH][nH]c(=O)c2[C@H](CCc2ccccc2)O1`, for which the inhibition is -21.2% (inactive).
On to `O=C(Cn1cnc2ccccc2c1=O)NCC1COc2ccccc2O1` (stereo not given), for which the inhibition was -0.58% (inactive).
Then `COc1ccc(SSc2ccc(OC)cc2C(=O)O)c(C(=O)O)c1`, with -9.02% (inactive); and `Cc1ccc(SCC(=O)c2cc(C)c(OC(=S)N(C)C)c(C)c2)cc1`, with 57% (active); and `O=C(CSc1nc2cccc(F)c2c(=O)n1-c1ccccc1)Nc1ccc2c(c1)CCC2`, with -17.1% (inactive).
On to `Cc1noc(C)c1NC(=O)Nc1ccc2c(c1)C(=O)N([C@H](C)CO)C[C@H](C)[C@H](CN(C)Cc1ccncc1)OCCCC[C@@H](C)O2`, for which the inhibition was 8.35% (inactive).
Take `COc1ccc2[nH]c3c(c2c1)CCN1C(=O)C(CC(=O)NCCc2ccccn2)C[C@H](C(=O)N2CCOCC2)[C@@]31C` (stereo not given in full): the inhibition is 3.09% (inactive).

Source of the values: PubChem BioAssay AID624466 (The Scripps Research Institute Molecular Screening Center, 2012).
